Measurements published in ChEMBL document CHEMBL1817667, “Synthesis and antimicrobial properties of some new thiazolyl coumarin derivatives” (2011).
Converted amounts (≈) assume the structure as drawn.

Tests used:
Format in all cases: functional
Staphylococcus aureus = test: Antibacterial activity against Staphylococcus aureus ATCC 25923 after 24 hrs by MTT assay; details: ATCC 25923, 24 h
Summary of the method: (§1)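 Broth microdilution. Inocula were grown in Mueller-Hinton broth from subcultures on nutrient agar (37 °C, 48 h) and set to McFarland 0.5. Compounds in DMSO were diluted with water, then two-fold serially from 3.91 to 250 µg/mL. Gentamicin and tetracycline served as positive controls and DMSO as negative. Plates ran 37 °C for 24 h, then MTT (0.2 mg/mL) for 30 min. MIC was the lowest concentration preventing the yellow-to-purple change.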

Streptococcus pyogenes = test: Antibacterial activity against Streptococcus pyogenes ATCC 19615 after 24 hrs by MTT assay; details: ATCC 19615, 24 h; summary of the method: as §1
Haemophilus influenzae = test: Antibacterial activity against Haemophilus influenzae ATCC 10211 after 24 hrs by MTT assay; summary of the method: as §1
Candida albicans = test: Antifungal activity against Candida albicans ATCC 10231 after 24 hrs by MTT assay; details: ATCC 10231, 24 h; summary of the method: as §1
[1] = test system: Mycobacterium tuberculosis; test: Antibacterial activity against Mycobacterium tuberculosis H37Rv ATCC 27294 after 5 days by MTT assay; details: H37Rv ATCC 27294, 120 h
Summary of the method: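 Inoculum from log-phase culture in Middlebrook 7H9 with ADC, set to McFarland no. 1 (approximately 3×10^7 CFU/mL), then diluted 1:20 in 7H9-OADC. Compounds in DMSO/water, two-fold series 3.91–250 μg/mL, tested in triplicate. Isoniazid positive control, drug-free growth wells. Incubated 37 °C, 8% CO₂. MTT–Tween 80 added to a control well; once purple, added to all wells. MIC read next day.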

Row | Molecule | MIC (Staphylococcus aureus) [µM] | MIC (Streptococcus pyogenes) [µM] | MIC (Haemophilus influenzae; ATCC 10211, 24 h) [µM] | MIC (Candida albicans) [µM] | MIC [1] [µM] | MIC (Haemophilus influenzae) [µM]
1 | COc1cccc(/C=N\Nc2nc(-c3cc4ccccc4oc3=O)cs2)c1O | 159 (≈ 62.6 µg/mL) | 159 (≈ 62.6 µg/mL) | 79 (≈ 31.1 µg/mL) | 79 (≈ 31.1 µg/mL) | 79 (≈ 31.1 µg/mL) | 
2 | GENTAMICIN |  |  |  |  |  | 13
3 | CN(C)[C@@H]1C(O)=C(C(N)=O)C(=O)[C@@]2(O)C(O)=C3C(=O)c4c(O)cccc4[C@@](C)(O)[C@H]3C[C@@H]12 [TETRACYCLINE] | 70 (≈ 31.1 µg/mL) | 14 (≈ 6.22 µg/mL) | 35 (≈ 15.6 µg/mL) |  |  | 
4 | OC(Cn1cncn1)(Cn1cncn1)c1ccc(F)cc1F [FLUCONAZOLE] |  |  |  | 10 (≈ 3.06 µg/mL) |  | 
5 | O=c1oc2ccccc2cc1-c1csc(N/N=C\c2c(O)ccc3ccccc23)n1 | 75 (≈ 31 µg/mL) | 75 (≈ 31 µg/mL) | 151 (≈ 62.4 µg/mL) | 151 (≈ 62.4 µg/mL) | 75 (≈ 31 µg/mL) | 
6 | O=c1oc2ccccc2cc1-c1csc(N/N=C\c2ccc(O)cc2)n1 | 344 (≈ 125 µg/mL) | 172 (≈ 62.5 µg/mL) | 344 (≈ 125 µg/mL) | 172 (≈ 62.5 µg/mL) | 344 (≈ 125 µg/mL) | 
7 | NNC(=O)c1ccncc1 [ISONIAZID] |  |  |  |  | 1.3 (≈ 0.178 µg/mL) | 
8 | C/C(=N/Nc1nc(-c2cc3ccccc3oc2=O)cs1)c1cc2cc(Br)ccc2oc1=O | 62 (≈ 31.5 µg/mL) | 62 (≈ 31.5 µg/mL) | 15 (≈ 7.63 µg/mL) | 31 (≈ 15.8 µg/mL) | 15 (≈ 7.63 µg/mL) | 
9 | O=c1oc2ccccc2cc1-c1csc(NN=C(c2ccccc2)c2ccccc2)n1 | 295 (≈ 125 µg/mL) | 295 (≈ 125 µg/mL) | 147 (≈ 62.3 µg/mL) | 147 (≈ 62.3 µg/mL) | 147 (≈ 62.3 µg/mL) | 
10 | O=c1oc2ccccc2cc1-c1csc(N/N=C\c2ccccc2O)n1 | 172 (≈ 62.5 µg/mL) | 344 (≈ 125 µg/mL) | 43 (≈ 15.6 µg/mL) | 86 (≈ 31.3 µg/mL) | 43 (≈ 15.6 µg/mL) | 
11 | O=c1oc2ccccc2cc1-c1csc(N/N=C\c2ccc(O)cc2O)n1 | 82 (≈ 31.1 µg/mL) | 329 (≈ 125 µg/mL) | 329 (≈ 125 µg/mL) | 165 (≈ 62.6 µg/mL) | 329 (≈ 125 µg/mL) | 
12 | O=c1oc2ccccc2cc1-c1csc(N/N=C\c2cccc(O)c2)n1 | 172 (≈ 62.5 µg/mL) | 344 (≈ 125 µg/mL) | 172 (≈ 62.5 µg/mL) | 172 (≈ 62.5 µg/mL) | 172 (≈ 62.5 µg/mL) | 
13 | C/C(=N/Nc1nc(-c2cc3ccccc3oc2=O)cs1)c1cc2ccc(O)cc2oc1=O | 17 (≈ 7.57 µg/mL) | 72 (≈ 32.1 µg/mL) | 35 (≈ 15.6 µg/mL) | 140 (≈ 62.4 µg/mL) | 17 (≈ 7.57 µg/mL) | 
14 | C/C(=N\Nc1nc(-c2cc3ccccc3oc2=O)cs1)c1ccc(O)cc1 | 165 (≈ 62.3 µg/mL) | 165 (≈ 62.3 µg/mL) | 331 (≈ 125 µg/mL) | 331 (≈ 125 µg/mL) | > 663 | 
15 | O=c1oc2ccccc2cc1-c1csc(N/N=C\c2cccc3ccccc23)n1 | 157 (≈ 62.4 µg/mL) | 314 (≈ 125 µg/mL) | 314 (≈ 125 µg/mL) | 157 (≈ 62.4 µg/mL) | 157 (≈ 62.4 µg/mL) | 
16 | O=c1oc2ccccc2cc1-c1csc(N/N=C\c2cc(Br)ccc2O)n1 | 35 (≈ 15.5 µg/mL) | 17 (≈ 7.52 µg/mL) | 17 (≈ 7.52 µg/mL) | 35 (≈ 15.5 µg/mL) | 17 (≈ 7.52 µg/mL) | 
